Assay outcomes from PubChem.
Glyco luc inh – increase of ERlucT glycosylation luciferase signal, primary screen, N-linked glycosylation inhibitor project, D54 ERlucT cells, luminescence, set 2; D54 ERlucT glycosylation luciferase reporter, 24 h; percent of 100 nM tunicamycin response; 360,000 compounds, 0.23% hits; reporter increase, % at 12.5 µM; AID 588692, 2011;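 active means mean luciferase reporter signal, scaled so untreated is 0 and the glycosylation-blocking control 100, at or above a set limit in every replicate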;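 further: luciferase carries N-glycosylation sites so blocking glycosylation raises the light; 0% = median of neutral control wells and 100% = median of 100 nM tunicamycin wells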
EWS-Fli block – EWS/Fli-driven NR0B1 reporter inhibitors, primary screen, A673 cells, NR0B1 luciferase, luminescence, MLPCN library. viability-normalised. 350,000 compounds, 0.67% hits. inhibition, % at 12.6 µM;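 active means mean inhibition of at least 50% after viability correction, with every replicate also passing that limit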;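 further: firefly luciferase signal divided by Alamar Blue viability fluorescence both relative to DMSO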
FN deposition inh – inhibitors of fibronectin matrix deposition, primary screen, AH1F cells, Alexa488-fibronectin fluorescence, plate reader. AID 743247, 2014. AH1F fibroblasts, overnight. inhibition, % at 12.6 µM. 350,000 compounds, 0.086% hits;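 active means mean inhibition across replicates of 30% or more, regardless of how many single replicates reach that level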;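 further: positive control wells lacked labelled fibronectin entirely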
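Material: AH1F fibroblast monolayer depositing Alexa488-labelled fibronectin into matrix / Amount: 10000 AH1F cells per well / Signal: fluorescence 485/525 nm / Medium: DMEM, 2% serum / Compound: single dose, pinned / Incubation: 1 h cell adhesion before compound, then overnight fibronectin incubation / Reagent: Alexa488-FN, 24 nM final / Read-out: inhibition of fibronectin deposition signal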
AF4-AF9 inh – inhibitors of AF4 peptide binding to AF9, primary screen, biochemical, AlphaScreen, biotin-AF4 peptide, FLAG-AF9, single point | inhibition, % at 10 µM | 350,000 compounds, 0.47% hits | Protein AF-9 (Homo sapiens), P42568 | AID 651704, 2012;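 active means every replicate reaching a set inhibition limit, whatever the replicate mean, cut at about 25% in these data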;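 further: 0% = plate neutral control median and 100% = total signal loss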
Target sequence (P42568 whole entry, looked up): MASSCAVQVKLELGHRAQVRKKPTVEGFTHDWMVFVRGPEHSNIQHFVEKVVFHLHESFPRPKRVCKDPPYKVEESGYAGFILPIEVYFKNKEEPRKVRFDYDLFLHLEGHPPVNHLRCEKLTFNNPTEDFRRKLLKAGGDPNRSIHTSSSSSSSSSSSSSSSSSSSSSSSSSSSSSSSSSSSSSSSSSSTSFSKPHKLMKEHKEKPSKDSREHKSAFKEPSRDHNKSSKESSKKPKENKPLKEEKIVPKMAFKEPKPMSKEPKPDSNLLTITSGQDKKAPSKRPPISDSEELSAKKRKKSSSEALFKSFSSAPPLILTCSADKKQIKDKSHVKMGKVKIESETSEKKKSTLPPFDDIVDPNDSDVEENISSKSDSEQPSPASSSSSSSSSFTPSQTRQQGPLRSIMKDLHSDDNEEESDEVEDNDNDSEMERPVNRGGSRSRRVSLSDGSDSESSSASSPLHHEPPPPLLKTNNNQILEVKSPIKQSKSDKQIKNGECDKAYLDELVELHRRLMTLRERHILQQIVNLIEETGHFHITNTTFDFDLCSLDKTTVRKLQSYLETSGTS
PAX8 inh HTS – inhibitors of PAX8-driven TPO luciferase reporter, primary screen, RMG-I cells, single concentration; 360,000 compounds, 1.2% hits; AID 652154, 2013; SteadyGlo, 24 h; inhibition, % at 12.6 µM;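 active means mean replicate inhibition at least 60% with every replicate also reaching 60%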;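 further: luciferase light reporting Pax8 driven TPO promoter activity; plate controls were median of neutral control wells for no effect and mitoxantrone controls for full effect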
HIV Env fusion – inhibitors of HIV-1 Env-driven cell-cell fusion, primary screen, HeLa-JRFL effector, CEM21 target cells, luciferase. AID 651610, 2012. 360,000 compounds, 1.1% hits. inhibition, % at 12.3 µM;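 active means mean replicate inhibition score of at least 50 and every replicate individually at or above 50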;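 further: 0% = plate neutral controls and 100% = maraviroc near 300 nM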
* = called active by the depositor; ? = inconclusive; · = not tested or not shown; ! = a repeat was not active; [ ] = remark or other dose. Rows were chosen to be rich in hits. Some 2.5% of all compounds tested hit in one or more screens of this group.

SMILES	Glyco luc inh	EWS-Fli block	FN deposition inh	AF4-AF9 inh	PAX8 inh HTS	HIV Env fusion
CCCCC(=O)NC(c1ccc(Cl)cc1)c1ccc2cccnc2c1O (stereo not given)	-13.5	37.2	11.7	-17.3	73.4*	-26.0
CCCCNC(=O)O[C@@H]1C[C@@H]2CCN3C(=O)CCC[C@H]([C@H]1CC)[C@H]23	0.3	-6.1	2.5	94.2*	-7.5	-16.8
C[C@H]1CN([C@@H](C)CO)C(=O)c2cccc(NC(=O)NC3CCCCC3)c2O[C@H]1CN(C)S(=O)(=O)c1ccc(F)cc1	·	5.4	-11.4	1.2	7.9	·
C[C@@H]1CN([C@@H](C)CO)C(=O)c2cc(NC(=O)Nc3ccc4c(c3)OCO4)ccc2O[C@@H](C)CCCCO[C@@H]1CN(C)C(=O)c1ccccc1	·	8.3	·	-5.4	5.1	-4.2[16.7 µM]
CC1(C)CC(N2CCN(Cc3ccccc3)CC2)=CC(=[N+]2CCCCC2)C1	1.0	1.0	-7.0	2.0	69.2*	-2.3
COc1ccc(NC(=O)Nc2ccc3c(c2)CC(=O)N([C@H](C)CO)C[C@@H](C)[C@@H](CN(C)CC2CC2)O3)cc1	·	-8.1	·	8.7	·	·
COc1ccc(-n2c(-c3ccc(Br)cc3)c[n+]3c2SC(C)C3)cc1 (stereo not given)	1.3	24.6	·	0.5	73.7*	30.4
NC(Cc1ccc(C(F)(F)F)cc1)c1csc(NC(=O)Nc2ccccc2)n1 (stereo not given)	-2.6	-5.3	-9.1	3.1	-3.8	77.7*
C[C@H]1CN([C@@H](C)CO)C(=O)Cc2cc(NC(=O)C3CC3)ccc2O[C@@H]1CN(C)Cc1ccc(Oc2ccccc2)cc1	·	-1.8	·	3.8	·	-4.7[16.7 µM]
COc1ccccc1S(=O)(=O)N(C)C[C@H]1Oc2cc(C#CCC3CCCC3)ccc2S(=O)(=O)N([C@H](C)CO)C[C@@H]1C	·	-7.6	-1.7	2.0	73.3*	27.9[16.7 µM]
C=CCN1C(=O)[C@]2(O[C@H](CCO)[C@@H]([Si](C)(C)c3ccc(OC)cc3)[C@@H]2C)c2cc(NC(=O)[C@H](C)O)ccc21	·	5.4	·	-2.7	-5.4	-21.4[16.7 µM]
CCN(C(=O)COC(=O)c1c2c(nc3ccccc13)/C(=C/c1ccccc1)CC(C)C2)C1CCS(=O)(=O)C1 (stereo not given)	2.5	·	-8.6	·	67.4*	·
COc1cc(CN2CC3(CN(C(=O)c4cccnc4)C3)c3c([nH]c4cc(OC)ccc34)[C@H]2CO)cc(OC)c1	·	2.1	·	-3.6	·	·
COc1ccc(NC(=O)N(C)C[C@H]2OCCCC[C@H](C)Oc3ccc(NS(=O)(=O)c4cccs4)cc3C(=O)N([C@@H](C)CO)C[C@H]2C)cc1	·	-2.3	·	-11.8	·	12.8[16.7 µM]
C[C@@H]1CCCCO[C@@H](CN(C)S(=O)(=O)c2ccc(F)cc2)[C@H](C)CN([C@H](C)CO)C(=O)c2cc(NS(=O)(=O)c3ccc(Cl)cc3)ccc2O1	·	16.2	-1.7	-1.0	86.2*	24.1[16.7 µM]
NC(=O)c1ccc(NC(=O)c2ccc(COc3ccccc3Br)cc2)cc1	-0.8	-19.6	2.4	-1.6	-21.2	-25.7
C[C@@H]1CN([C@H](C)CO)C(=O)Cc2cc(N(C)C)ccc2O[C@@H]1CN(C)S(=O)(=O)c1ccc(Cl)cc1	·	2.5	·	7.1	5.3	·
Clc1cccc(-c2nnc(SCc3nc4ccccc4[nH]3)n2Cc2ccco2)c1	-0.9	·	-1.2	·	9.2	?
CN(C)C(=O)c1ccc(-c2ccc3c(c2)[C@@H]2[C@@H](CCN2C(=O)c2ccc(F)cc2)[C@H](CO)N3C)cc1	·	0.7	30.9*	10.7	21.0	·
CO/N=C/c1ccc(N2CCN(C(=O)c3ccc(F)cc3)CC2)c([N+](=O)[O-])c1	-2.8	·	-2.7	·	8.5	-11.2
Cc1cccc(N2CCN(C(=O)c3cc(S(=O)(=O)N4CCCC4)cn3C)CC2)c1C	23.4	65.2*	4.6	2.6	27.1	-34.2
C[C@@H]1CN([C@H](C)CO)C(=O)c2cc(NC(=O)Nc3cccc4ccccc34)ccc2O[C@@H]1CN(C)C(=O)Nc1ccc(F)cc1	·	0.6	·	-1.2	·	2.9[16.7 µM]
CC=Cc1ccc2n(c1=O)C[C@H]1[C@H](CO)[C@@H](C(=O)N3CCc4ccccc4C3)[C@@H]2N1CC (mixture of isomers)	·	-2.9	·	-1.4	·	-3.3[16.7 µM]
O=C(CSc1ccccc1C(=O)NCc1ccccc1)NC12CC3CC(CC(C3)C1)C2	1.0	·	-14.0	·	3.5	75.6*
O=S(=O)(N[C@H]1CC[C@H](CCn2cc(-c3cccc(F)c3)nn2)O[C@@H]1CO)c1ccccc1	·	14.0	·	0.0	20.0	5.0[16.7 µM]
SMILES	Glyco luc inh	EWS-Fli block	FN deposition inh	AF4-AF9 inh	PAX8 inh HTS	HIV Env fusion
COC(=O)c1cccc(NC(=O)/C=C/c2cccc([N+](=O)[O-])c2)c1	3.1	14.3	·	3.1	·	·
COc1ccc(C(=O)/C=C/C(=O)N(CC(=O)NC2CCCCC2)Cc2cccs2)c(O)c1	-9.1	64.2*	-5.4	-0.7	59.9	-118.3
Cc1ccc(S(=O)(=O)N(C)C[C@H]2Oc3c(cccc3N(C)C)C(=O)N([C@H](C)CO)C[C@@H]2C)cc1	·	7.6	-3.5	-0.7	-4.3	18.2[16.7 µM]
C=CCC[C@H](Cc1ccc(F)cc1)C(=O)OC[C@@H](Cc1c[nH]c2ccccc12)NC(=O)[C@@H](CC=C)CC(=O)N(CCO)Cc1ccccc1	-2.8	8.0	-6.8	1.1	83.6*	-126.3
Fc1ccc(-c2ccc(C3[C@@H]4CN(Cc5ccccc5)C[C@H]3N4)cc2)cc1 (stereo not given in full)	·	1.9	-6.4	19.9	74.1*!	·
COc1ccc(N2CCN(CC(O)COC(c3ccc(F)cc3)c3ccc(F)cc3)CC2)cc1 (stereo not given)	-2.9	1.1	-1.0	27.1*	-23.3	-7.0
O=C1[C@H]2[C@@H](c3ccc(F)cc3)N3C(=O)N(c4cccc(Br)c4)C(=O)[C@@]3(Cc3ccc(Cl)cc3)[C@H]2C(=O)N1C1CCCCC1	1.7	4.7	2.6	1.9	24.5	58.7*
CC(C)OP(=O)(Nc1cccc2ccccc12)OC(C)C	-3.2	1.5	18.1	1.7	18.4	94.3*
Cc1ccc(S(=O)(=O)N(C)C[C@@H]2Oc3ccc(NC(=O)Cn4cnnn4)cc3C(=O)N([C@H](C)CO)C[C@H]2C)cc1	·	-3.7	·	-0.5	·	·
CO[C@@H]1CN(C)C(=O)c2ccc(NS(=O)(=O)c3cn(C)cn3)cc2OC[C@@H](C)N(Cc2ccc(C(F)(F)F)cc2)C[C@H]1C	·	4.6	·	3.8	2.7	·
COC(=O)C[C@@H]1C[C@@H]2c3cc(NC(=O)Nc4ccc(C(F)(F)F)cc4)ccc3O[C@@H]2[C@H](CO)O1	·	-7.1	4.7	1.1	-8.5	5.2[16.7 µM]
CC1=C(C(=O)Nc2ccccc2F)C(c2ccsc2)C2=C(CC(C)(C)CC2=O)N1 (stereo not given)	2.5	3.7	4.0	-7.3	2.2	-30.9
CNC(=O)C[C@H]1CC[C@H]2[C@H](COc3ccc(NC(=O)Nc4c(C)noc4C)cc3C(=O)N2C)O1	·	-3.5	-11.5	·	-13.0	-0.1[16.7 µM]
CNC(=O)C[C@@H]1CC[C@H]2[C@@H](COc3ccc(NC(=O)C4CCCCC4)cc3C(=O)N2C)O1	·	-4.0	3.8	-0.7	-2.5	-0.6[16.7 µM]
O=C(NC1CCCCC1)C(c1cccnc1)N(C(=O)CCl)c1ccccc1Cl (stereo not given)	-3.1	48.3	9.9	-2.6	100.7*	46.4
